Residue numbers refer to the chain shown, from its start. Names and notes keep the numbering of the source.
How the values were obtained:
[1] = substrate: O=C(O)C[C@H](C(=O)O)[C@@H](O)C(=O)O; assay: Apparent S0.5 for isocitrate; type: biochemical; conditions: pH 7.4; 24.0 °C
[2] = tested on: Yeast NAD+-specific isocitrate dehydrogenase (IDH); assay: Kinetic analyses: isocitrate saturation velocity curves of purified IDH enzymes; type: biochemical; conditions: for Hill coef. with respect to isocitrate, − AMP: absence of AMP; for Vmax (apparent), + AMP: isocitrate velocity saturation curve; for Vmax (apparent), + AMP / Hill coef. with respect to isocitrate, + AMP: presence of 100 μM AMP
Procedure, shortened: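 His-tagged IDH purified by Ni2+-NTA, stored at −20 °C in elution buffer with 20% glycerol, quantified by A280. Assays at 24 °C used 40 mM Tris-HCl pH 7.4, 4 mM MgCl2 and 0.5 mM NAD+. D-isocitrate was varied 0–5 mM, with or without 100 μM AMP, and NADH formation was followed. Apparent S0.5 and Hill coefficients came from saturation curves, Vmax as maximum velocity per mg, over two independent experiments.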

AUC [3] = molecular target: the molecule itself; assay: AUC
SEC = molecular target: the molecule itself; assay: SEC
AUC [4] = molecular target: the molecule itself; assay: AUC; remark: listed apart in the source

B1: IDH1/IDH2 (Saccharomyces cerevisiae S288C) (protein)
chain 1: ATAAQAERTLPKKYGGRFTVTLIPGDGVGKEITDSVRTIFEAENIPIDWETINIKQTDHKEGVYEAVESLKRNKIGLKGLWHTPADQTGHGSLNVALRKQLDIYANVALFKSLKGVKTRIPDIDLIVIRENTEGEFSGLEHESVPGVVESLKVMTRPKTERIARFAFDFAKKYNRKSVTAVHKANIMKLGDGLFRNIITEIGQKEYPDIDVSSIIVDNASMQAVAKPHQFDVLVTPSMYGTILGNIGAALIGGPGLVAGANFGRDYAVFEPGSRHVGLDIKGQNVANPTAMILSSTLMLNHLGLNEYATRISKAVHETIAEGKHTTRDIGGSSSTTDFTNEIINKLSTM
chain 2: ATVKQPSIGRYTGKPNPSTGKYTVSFIEGDGIGPEISKSVKKIFSAANVPIEWESCDVSPIFVNGLTTIPDPAVQSITKNLVALKGPLATPIGKGHRSLNLTLRKTFGLFANVRPAKSIEGFKTTYENVDLVLIRENTEGEYSGIEHIVCPGVVQSIKLITRDASERVIRYAFEYARAIGRPRVIVVHKSTIQRLADGLFVNVAKELSKEYPDLTLETELIDNSVLKVVTNPSAYTDAVSVCPNLYGDILSDLNSGLSAGSLGLTPSANIGHKISIFEAVHGSAPDIAGQDKANPTALLLSSVMMLNHMGLTNHADQIQNAVLSTIASGPENRTGDLAGTATTSSFTEAVIKRL
- K0.5 [1]: 0.53/0.10 (±0.10/0) mM

B2: IDH1^G15D/IDH2: full-length IDH1 with G15D substitution plus IDH2; stable tetramer (protein)
chain 1: B1 chain 1 with G15D
chain 2: B1 chain 2
modifications: left off: histidine tag, C-terminal, kept
- Hill coef. with respect to isocitrate, − AMP [2]: 2.3
- Vmax (apparent), + AMP [2]: 21.9 units/mg
- Hill coef. with respect to isocitrate, + AMP [2]: 2.0
- reduction in apparent Vmax relative to IDH1/IDH2 (wild-type) ([2]; relative to IDH1/IDH2): ~ 38%

B3: ^-5IDH1/IDH2: IDH with five residues truncated from the amino terminus of IDH1; octameric (protein)
chain 1: AERTLPKKYGGRFTVTLIPGDGVGKEITDSVRTIFEAENIPIDWETINIKQTDHKEGVYEAVESLKRNKIGLKGLWHTPADQTGHGSLNVALRKQLDIYANVALFKSLKGVKTRIPDIDLIVIRENTEGEFSGLEHESVPGVVESLKVMTRPKTERIARFAFDFAKKYNRKSVTAVHKANIMKLGDGLFRNIITEIGQKEYPDIDVSSIIVDNASMQAVAKPHQFDVLVTPSMYGTILGNIGAALIGGPGLVAGANFGRDYAVFEPGSRHVGLDIKGQNVANPTAMILSSTLMLNHLGLNEYATRISKAVHETIAEGKHTTRDIGGSSSTTDFTNEIINKLSTM
chain 2: B1 chain 2
modifications: left off: histidine tag, C-terminal, kept
- Hill coef. with respect to isocitrate, − AMP [2]: 3.1
- Vmax (apparent), + AMP [2]: 30.3 units/mg
- Hill coef. with respect to isocitrate, + AMP [2]: 3.5

B4: ^-5IDH1^D168A/IDH2 enzyme (complex, yeast)
chain 1: B3 chain 1 with D163A
chain 2: B1 chain 2
- stoichiometry N (AUC [3]): 8

B5: truncated ^-5IDH1/IDH2 enzyme (complex, yeast)
chain 1: B3 chain 1
chain 2: B1 chain 2
- K0.5 [1]: 0.52/0.11 (±0.04/0.01) mM
- stoichiometry N (SEC): 8

B6: ^-5IDH1^G15D/IDH2 enzyme (complex, yeast)
chain 1: B3 chain 1 with G10D
chain 2: B1 chain 2
- K0.5 [1]: 0.64/0.14 (±0.03/0.04) mM
- stoichiometry N (SEC): 4

B7: ^-5IDH1^D168K/IDH2: truncated -5 IDH1 with D168K replacement plus IDH2; tetrameric (protein)
chain 1: B3 chain 1 with D163K
chain 2: B1 chain 2
modifications: left off: histidine tag, C-terminal, kept
- Hill coef. with respect to isocitrate, − AMP [2]: 2.2
- Vmax (apparent), + AMP [2]: 15.3 units/mg
- Hill coef. with respect to isocitrate, + AMP [2]: 2.0
- reduction in apparent Vmax relative to ^-5IDH1/IDH2 [2]: ~ 50%

B8: ^-5IDH1^G15D/IDH2: truncated -5 IDH1 with G15D replacement plus IDH2; tetrameric (protein)
chain 1: B3 chain 1 with G10D
chain 2: B1 chain 2
modifications: left off: histidine tag, C-terminal, kept
- Hill coef. with respect to isocitrate, − AMP [2]: 2.2
- Vmax (apparent), + AMP [2]: 15.4 units/mg
- Hill coef. with respect to isocitrate, + AMP [2]: 2.0
- reduction in apparent Vmax relative to ^-5IDH1/IDH2 [2]: ~ 50%

B9: ^-5IDH1^G15A/IDH2 enzyme (complex, yeast)
chain 1: B3 chain 1 with G10A
chain 2: B1 chain 2
- stoichiometry N (AUC [4]): > 4

B10: IDH1^G15D/IDH2 enzyme (complex, yeast)
chain 1: B1 chain 1 with G15D
chain 2: B1 chain 2
- K0.5 [1]: 0.60/0.13 (±0.13/0.01) mM
- stoichiometry N (AUC [4]): 4

B11: ^-5IDH1^D168K/IDH2 (Saccharomyces cerevisiae S288C; D179K) (protein)
chain 1: B3 chain 1 with D163K
chain 2: B1 chain 2
- K0.5 [1]: 0.61/0.13 (±0.13/0.04) mM

B12: wild-type IDH1/IDH2 enzyme (yeast NAD+-specific isocitrate dehydrogenase) (complex)
chain 1: B1 chain 1
chain 2: B1 chain 2
- stoichiometry N (AUC [3]): 8

— article PMC3137751 (Biochemistry, 2010)
